Only some compounds are listed: those with a hit (about 1.7% of all), similar ones and a draw of the others.
SR-BI HDL uptake – mouse SR-BI HDL lipid transfer inhibition. inhibition, % at 12.5 µM. actives 0.96% (n = 320,000). ldlA[mSR-BI] CHO cells, DiI-HDL uptake fluorescence, 3 h. Q61009;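 active = mean replicate inhibition of at least 70% and a set share of replicates each scoring 70 or more; inconclusive = meets just one of the two criteria; inactive = fails both criteria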;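 note: 0% = median of neutral control wells and 100% = median of positive control wells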
Target sequence (Q61009 whole entry, looked up): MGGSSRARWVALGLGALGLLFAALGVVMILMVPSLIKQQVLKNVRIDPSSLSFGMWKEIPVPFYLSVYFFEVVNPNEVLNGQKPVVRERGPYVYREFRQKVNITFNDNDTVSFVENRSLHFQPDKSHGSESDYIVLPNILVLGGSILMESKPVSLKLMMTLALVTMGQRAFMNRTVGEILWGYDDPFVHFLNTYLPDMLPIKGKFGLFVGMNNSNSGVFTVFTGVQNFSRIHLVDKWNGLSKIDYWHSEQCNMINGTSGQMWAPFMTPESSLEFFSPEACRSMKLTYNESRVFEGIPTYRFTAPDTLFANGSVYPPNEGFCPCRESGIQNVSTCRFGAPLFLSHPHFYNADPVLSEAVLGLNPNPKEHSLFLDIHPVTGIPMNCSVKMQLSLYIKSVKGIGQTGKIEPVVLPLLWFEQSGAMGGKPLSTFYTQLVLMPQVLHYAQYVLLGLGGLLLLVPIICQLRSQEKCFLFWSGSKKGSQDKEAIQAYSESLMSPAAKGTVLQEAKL
Vif inh – HIV Vif inhibition; HEK293T cells, Vif self-association by quenched fluorescence, imaging, 24 h; inhibition, % at 7.49 µM; actives 0.35% (n = 340,000); AID 602346; in the data active = inhibition above about 50%, passing the limit was not always enough; inconclusive = no clear call, values can overlap the other calls; inactive = below about 31%
NTR1 agonist – NTR1 (human) agonism; P30989; NTR1-U2OS beta-arrestin-GFP spot imaging, agonist mode; activation, % at 20 µM; actives 0.17% (n = 330,000);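 active = activation at or above 40% of the spot to cytoplasm intensity ratio, with at least 20 cells analyzed; inconclusive = wells under 20 cells, flagged as cytotoxic or low count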;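 note: 0% = DMSO without peptide and 100% = 100 nM NTR1 peptide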
SR-BI DiI-HDL act – activators of SR-BI mediated HDL lipid uptake; actives 0.096% (n = 320,000); activation, % at 12.5 µM; CHO ldlA[mSR-BI] cells, DiI-HDL uptake fluorescence, 3 h; 100 = double the neutral-control signal;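 active = mean replicate activation of at least 60% and every replicate at or above 60%; inconclusive = mean or all-replicate condition met, but not both; inactive = mean below 60% and not all replicates reaching 60%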;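 note: 0% = median plate neutral-control signal and 100% = twice that signal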
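system = CHO ldlA[mSR-BI] cells, LDL receptor-null, SR-BI overexpressing | medium = Ham's F12 with 0.5% BSA, HEPES 25 mM, pH 7.4 | probe or stimulus = DiI-HDL 10 µg/mL | compound dosing = single-point compound dose | incubation = compound exposure 3 h, 37 °C | technique = DiI fluorescence, bottom read | read-out = cell-associated DiI fluorescence as measure of HDL uptake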
V-ATPase pH – regulators of yeast V-ATPase proton transport; response, % at 10 µM; S. cerevisiae, pHLuorin cytosolic pH fluorescence; actives 0.37% (n = 350,000); in the data active = response mostly above about 7.3%, no sharp cut-off; inactive = mostly below about 5.4%; note: actives read high
CaV13 FRET inh – Primary screen for inhibitors of IQ motif and Ca2+-dependent inactivation inhibitor domain binding in CACNA1D, Förster resonance energy transfer in living cells, …; HEK cells, CFP/YFP FRET ICDI-IQ, plate reader, 10 min; percent FRET-ratio fall versus neutral wells; inhibition, % at 12.3 µM; actives 0.098% (n = 340,000);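 active = mean replicate inhibition of at least 30% and at least 1% of replicates passing that level; inconclusive = only one of the two criteria is met; inactive = neither criterion is met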;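 note: 0% = median of the neutral control wells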
* hit, by the source's call; u = inconclusive; x = no result shown; + = active, no number.

SMILES	SR-BI HDL uptake	Vif inh	NTR1 agonist	SR-BI DiI-HDL act	V-ATPase pH	CaV13 FRET inh
COc1cc(/C=C/C(=O)c2ccccc2O)cc(OC)c1OC	46	-2	15	-46	4	x
CCN(CC)C(=O)/C(=C/c1cn(S(=O)(=O)N(C)C)c2ccccc12)NC(=O)c1ccc(OC)cc1	88*	-13	1	-88	0	2
CNC(=S)N/N=C/c1cn(CCOc2ccccc2OC)c2ccccc12	60	7	3	-60	7	-15
CN(C(=O)COC(=O)c1cc(S(=O)(=O)N2CCCCC2)ccc1Cl)c1ccccc1	72*	7	5	-72	3	-5
CC(=O)NC1=NN(C(C)=O)C(C)(c2ccc(C)o2)S1 (stereo not given)	-23	-1	1	23	1	-4
Cc1ccc(Cl)cc1N1C(=O)CC(Sc2ncccn2)C1=O (stereo not given)	-1	0	2	1	-3	-5
O=C(N/N=C/c1cn[nH]c1-c1ccc(Cl)cc1)c1ccc([N+](=O)[O-])cc1	95*	3	6	-95	0	1
COc1cc(NC(=O)c2ccccc2F)ccc1NC(=O)c1cc2ccccc2o1	87*	8	16	-87	2	-2
CC(/C=N/N1C(=O)CSC1=S)=C\c1ccccc1	-6	6	0	6	7	-4
N#Cc1c(N)nc(Sc2ccc(Cl)cc2)c(C#N)c1-c1ccccc1Cl	-8	-1	14	8	0	-4
O=c1[nH]c2ccccc2nc1Cc1ccccc1	2	5	1	-2	-2	-5
Cc1ccc(OCc2cc(C(=O)NCC3COCCO3)no2)cc1C (stereo not given)	-8	-1	0	8	-2	x
CCn1cc(CN2CCCC(C(=O)Nc3cccc(-c4cc5ccccc5[nH]4)c3)C2)c(C)n1 (stereo not given)	36	53*	4	-36	1	-8
O=C(O)C1Nc2c(O)cc(Cl)c([N+](=O)[O-])c2C2C=CCC12 (stereo not given)	83*	x	-1	-83	-3	-6
COc1ccc(-c2ccc(C#N)c(SCC(=O)Nc3sc4c(c3C#N)CCC4)n2)cc1	x	-6	4	x	0	x
Cc1oc(/N=C/c2ccc(F)cc2)c(C#N)c1C	10	-1	2	-10	3	82*
C#CCSc1nc2[nH]ncc2c(=O)[nH]1	-26	9	2	26	x	-2
CCc1ccc(CCC(=O)Nc2sc3c(c2C#N)CCCC3)o1	62	2	7	-62	-4	-11
CC(C)c1ccc(NC2CCCN(C(=O)c3cccs3)C2)cc1 (stereo not given)	6	-3	2	-6	3	-8
COc1ccc(C2OCC(C)(C)CO2)cc1OC	-77	1	x	77*	2	-4
COc1ccc(NC(=O)C(Sc2nnc3ccccn23)c2ccccc2)cc1Cl (stereo not given)	-82	-5	0	82*	1	-3
COc1cccc(C2NC(=S)N(Cc3ccc(Br)cc3)C(C)=C2C(C)=O)c1 (stereo not given)	x	x	x	x	x	-3
NC(=O)Nc1ccc(C(=O)OCC(=O)Nc2cccc(S(=O)(=O)NC3=NCCC3)c2)cc1	76*	u	1	-76	2	-3
Cc1ccc(NC(=O)CSc2nnc(-c3ccc(S(=O)(=O)N4CCCC4)cc3)o2)cc1C	21	8	46*	-21	3	-9
COc1cc2sc3cc(NCc4ccc5c(c4)OCO5)ccc3c(=O)c2cc1OC	73*	-9	1	-73	1	-4
SMILES	SR-BI HDL uptake	Vif inh	NTR1 agonist	SR-BI DiI-HDL act	V-ATPase pH	CaV13 FRET inh
Cc1ccc(S(=O)(=O)c2ccc([N+](=O)[O-])cn2)cc1	-21	0	14	21	2	-4
Nc1nnc(CC(=O)N/N=C/c2ccc(-c3cccc(C(=O)O)c3)o2)s1	-23	-5	0	23	5	-1
CCCCc1ccc(/C(C)=N/Nc2cc(N3CCOCC3)nc(C)n2)cc1	2	-6	13	-2	-5	-11
CC(=O)NNc1cc(N2CCOCC2)nc(N2CCOCC2)n1	-28	-5	1	28	-2	+
CSc1nnc(CCNS(=O)(=O)c2ccccc2Br)n1C	x	-1	0	x	3	-3
CCCCNC(=O)NNC(=O)COc1cccc(C)c1C	2	4	-1	-2	4	-5
CCCN1C(=O)c2n[nH]c(C)c2C1c1ccc2c(c1)OCO2 (stereo not given)	x	x	x	x	x	-5
CCN(C(=O)COC(=O)c1ccccc1NCc1ccco1)c1c(N)n(Cc2ccccc2)c(=O)[nH]c1=O	73*	-3	x	-73	1	-5
COc1cc2cc(C(=O)Nc3ccc4c(c3)OCCO4)[nH]c2cc1OC	u	-5	0	-71	0	-15
O=C(c1cccs1)N1CCC(c2nc3c(nnn3Cc3c(Cl)cccc3Cl)c(=O)[nH]2)CC1	x	6	0	x	-2	-8
COC(=O)COc1ccc(-c2ccccc2)cc1C=O	-2	-7	9	2	1	-5
CC(=O)NC1=NN(C(C)=O)C(C)(c2ccco2)S1 (stereo not given)	-11	51*	0	11	0	-6
CC1(C(=O)Nc2ccc3c(c2)OCO3)CCN1C(=O)Cc1ccc(-c2ccccc2)cc1 (stereo not given)	x	-13	x	x	x	-10
O=C(c1ccc(F)cc1)C1CCN(C(=O)Nc2ccccc2Cl)CC1	48	-8	-1	-48	0	64*
CCCCOc1cccc2c(=O)n(CC(=O)Nc3ccc4c(c3)OCCO4)ccc12	x	73*	x	x	x	-5
CCCc1nnc2n1N=C(c1ccc(OC)c(OC)c1)CS2	16	57*	-1	-16	-1	-8
COc1ccccc1NCc1cc(=O)oc2c(C)c(O)ccc12	73*	-10	1	-73	-10	-4
COc1ccc(C(=O)N=c2sc3c(C)ccc(OC)c3n2C)cc1	77*	7	5	-77	3	-3
C/C(=N\NC(=O)c1ccoc1C)c1ccc(Br)s1	9	-3	1	-9	4	x
COc1ccc(C(C)NCCC(c2ccc(OC(C)C)cc2)c2ccccc2OC)cc1 (stereo not given)	38	-5	68*	-38	-3	-19
